Here are results for six molecules from paper PMC9774329 (ACS Omega, 2022).

Common to all, as to format: cell-based, human
The test system of one experiment is HCT-116 cell line. Briefly: MTT antiproliferative assay on colon cancer cells. The following applies: HCT-116, MTT, 48 h; compared to 3′-O-methyltaxifolin and quercetin. An outline of the steps:
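HCT-116 cells were seeded at 20,000 cells/well in DMEM with FBS, L-glutamine, penicillin, streptomycin and selenium chloride at 37 °C in CO2. They were exposed to test compound at 5.0–40 μg/mL for 48 h, with untreated controls. MTT (5.0 mg/mL) was added for 4 h, then DMSO […], and OD was read at 570 nm. Done in triplicate.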
On the technique in general: Formazan colour is commonly taken as a measure of viable cells.

In experiment [1] the test system is caspase-9 expression in HCT-116 cells. The experiment in a line: Caspase-9 detection by ELISA in cell lysates. The following applies: HCT-116, 48 h treatment, 40 μg/mL. The procedure, abridged:
(§1)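 HCT-116 cells were seeded at 50,000 cells/well in a CO2 incubator. After 24 h, at 70–80% confluence, cells received test compound at 40 μg/mL for 48 h; untreated cells served as controls. Cells were PBS-washed, detached with 0.35% trypsin and spun at 1000 rpm. Pellets were lysed 60 min and re-spun at 1000 rpm for 15 min. Lysates were assayed with human caspase-3 or caspase-9 ELISA kits, absorbance 620 nm.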
On the technique in general: ELISA stands for enzyme-linked immunosorbent assay.

Experiment [2] concerns caspase-3 expression in HCT-116 cells. Briefly: Caspase-3 detection by ELISA in cell lysates. The note with it: HCT-116, 48 h treatment, 40 μg/mL. The procedure, abridged:
as §1

In experiment [3] the test system is colon (HCT-116) cancer cells. Briefly: Apoptosis confirmation by DAPI staining. The note with it: HCT-116, 48 h post-treatment. The procedure, abridged:
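Fixed HCT-116 cells were examined for apoptosis after 48 h compound exposure. Cells were fixed in 4% paraformaldehyde and stained in the dark with DAPI (1.0 μg/mL). Nuclear morphology was assessed by fluorescence confocal scanning microscopy.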

On to `COc1cc(O)c2c(c1)O[C@H](c1ccc(O)c(OC)c1)[C@@H](O)C2=O` [Compound 1, 7,3′-Di-O-methyltaxifolin], for which, in the experiment on HCT-116 cell line, the “reduction in the numbers of cancer cells” value was “significant reductions”. In experiment [1], the “caspase-9 expression (ELISA, optical density)” value (shortened to “caspase-9 expression”) was “increase”. The “caspase-3 expression (ELISA, optical density)” value (from here on “caspase-3 expression”) in experiment [2] was “increase”. Moreover, the “apoptosis induction (chromatin condensation, nuclear shrinkage) by DAPI staining” value (“apoptosis induction” for short) in experiment [3] is reported as “induced apoptosis”.
Take `COc1cc([C@H]2Oc3cc(O)cc(O)c3C(=O)[C@@H]2O)ccc1O` [Compound 2, 3′-O-Methyltaxifolin]: in experiment [1], the “caspase-9 expression” value was “increase”. Also, the “caspase-3 expression” value in experiment [2] is given as “increase”. The “apoptosis induction” value in experiment [3] is listed as “induced apoptosis”.
As to `COc1cc(O)c2c(c1)O[C@H](c1ccc(O)c(O)c1)[C@@H](O)C2=O` [Compound 3, 7-O-Methyltaxifolin], the “reduction in the numbers of cancer cells” value in the experiment with HCT-116 cell line is recorded as “significant reductions”. The “caspase-9 expression” value in experiment [1] is listed as “increase”. In experiment [2], the “caspase-3 expression” value is “increase”. For the same molecule, in experiment [3], the “apoptosis induction” value is recorded as “induced apoptosis”.
For `O=C1c2c(O)cc(O)cc2OC(c2ccc(O)c(O)c2)C1O` (stereo not shown) [Compound 4, Dihydroquercetin (taxifolin)], the “reduction in the numbers of cancer cells” value in the experiment on HCT-116 cell line is reported as “significant reductions”. In addition, the “caspase-9 expression” value in experiment [1] was “increase”. In addition, in experiment [2], the “caspase-3 expression” value is reported as “increase”. The “apoptosis induction” value in experiment [3] is “induced apoptosis”.
Consider `COc1c(-c2ccc(O)c(O)c2)oc2cc(O)cc(O)c2c1=O` [Compound 5, 3-O-Methylquercetin], for which the “reduction in the numbers of cancer cells” value in the experiment with HCT-116 cell line is “significant reductions”. Also, in experiment [1], the “caspase-9 expression” value is recorded as “increase”. The “caspase-3 expression” value in experiment [2] is on record as “increase”. Also, in experiment [3], the “apoptosis induction” value is recorded as “induced apoptosis”.
With `O=c1c(O)c(-c2ccc(O)c(O)c2)oc2cc(O)cc(O)c12` [Compound 6, Quercetin], in experiment [1], the “caspase-9 expression” value was “increase”. The “caspase-3 expression” value in experiment [2] was “increase”. Further, the “apoptosis induction” value in experiment [3] was “induced apoptosis”.
